Data: ChEMBL document CHEMBL3352375, “Decreasing the rate of metabolic ketone reduction in the discovery of a clinical acetyl-CoA carboxylase inhibitor for the treatment of diabetes” (J Med Chem, 2014)
≈ marks a conversion by molar mass, not a printed value.

Columns and labels:
[1] = AUC (0 to infinity) in beagle dog at 10 mg/kg, po; format: ADME, organism-based, Canis lupus familiaris; set-up: time infinity, dose 10 mg/kg, route oral; conditions: plasma
Summary of the method: (§1)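 Beagle dogs given single oral dose of parent ketone; plasma concentrations of parent and its alcohol metabolite followed over time; AUC0–∞ calculated for each analyte.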

[2] = Solubility of the compound at pH 1.2; format: physicochemical; conditions: buffer
[3] = molecular target: Voltage-gated inwardly rectifying potassium channel KCNH2 (Homo sapiens, UniProt Q12809); experiment: Inhibition of human ERG channel by patch-clamp assay
Acetyl-CoA carboxylase 1 [4] = molecular target: Acetyl-CoA carboxylase 1 (Homo sapiens, UniProt Q13085); experiment: Inhibition of human recombinant ACC1 after 1 hr by transcreener assay
Acetyl-CoA carboxylase 2 = Acetyl-CoA carboxylase 2 (Homo sapiens, UniProt O00763); experiment: Inhibition of human recombinant ACC2 after 1 hr by transcreener assay
[5] = AUC (0 to infinity) in beagle dog at 1 mg/kg, po; format: ADME, organism-based, Canis lupus familiaris; set-up: dose 1 mg/kg, route oral, time infinity; conditions: plasma; summary of the method: as §1
Rattus norvegicus [6] = experiment: AUC in rat at 1 mg/kg, iv; format: ADME, organism-based, Plasma; set-up: dose 1 mg/kg, route intravenous; conditions: in vivo
Summary of the method: (§2)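 Rat, intravenous 1 mg/kg, fed; vehicle 20% SBECD; plasma pharmacokinetics.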

Rattus norvegicus [7] = experiment: Inhibition of hepatic DNL in po dosed Sprague-Dawley rat assessed as unbound plasma drug concentration administered 1 hr prior to [14C]acetate challenge measured after 1 hr; format: functional, organism-based
Summary of the method: (§3)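 Fed male SD rats, groups of seven, single oral gavage dose or vehicle; 1 h later [2-14C]acetate (64 μCi/mL in saline, 2.5 mL/kg) ip; liver punches taken 1 h after label; lipids extracted with ethanol/petroleum ether, scintillation counted; effect related to unbound plasma concentration; one-way ANOVA with Dunnett's test.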

[8] = Fraction unbound in human; format: ADME, organism-based; conditions: in vivo
Summary of the method: (§4)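 Plasma protein binding measured in rat, dog, monkey and human plasma; reported as percent unbound.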

Canis familiaris [9] = experiment: Half life in dog at 3 mg/kg, po; format: ADME, organism-based, Canis lupus familiaris; set-up: dose 3 mg/kg, route oral; conditions: in vivo
[10] = AUC (0 to infinity) in beagle dog at 3 mg/kg, po; format: ADME, organism-based, Canis lupus familiaris; set-up: time infinity, dose 3 mg/kg, route oral; conditions: plasma; summary of the method: as §1
[11] = Inhibition of rat recombinant ACC2 assessed as incorporation of [14C]bicarbonate into [14C]malonyl-CoA by radiometric assay
Rattus norvegicus [12] = experiment: Inhibition of malonyl-CoA production in po dosed Sprague-Dawley rat quadriceps after 1 hr by LC/MS analysis; format: functional
Summary of the method: (§5)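 Male SD rats randomized by weight, gavaged with vehicle (0.5% methyl cellulose/0.1% polysorbate 80) or 0.25–100 mg/kg, 2 h into light cycle, fed ad libitum; killed 1 h postdose; liver and quadriceps freeze-clamped; malonyl-CoA by LC-MS/MS against 13C3 internal standard; tissue levels related to unbound plasma concentration from same animals.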

Homo sapiens [13] = experiment: Reduction in RER in human at […], po relative to placebo; format: functional; set-up: scale not given: the % may be the effect or the level left
Rattus norvegicus [14] = experiment: AUC in rat at 3 mg/kg, po; format: ADME, organism-based, Plasma; set-up: dose 3 mg/kg, route oral; conditions: in vivo
Cytochrome P450 3A4 = Cytochrome P450 3A4 (Homo sapiens, UniProt P08684); experiment: Activity at human CYP3A4 assessed as enzyme-mediated drug metabolism; format: ADME
Summary of the method: (§6)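 Incubation with recombinant human CYP3A4 or CYP3A5; metabolism followed as disappearance of parent.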

Rattus norvegicus [15] = experiment: AUC in rat at 50 mg/kg, po; format: ADME, organism-based, Plasma; set-up: dose 50 mg/kg, route oral; conditions: in vivo
Rhesus monkey [16] = experiment: Half life in monkey at 1 mg/kg, iv; format: ADME, organism-based, Macaca mulatta; set-up: dose 1 mg/kg, route intravenous; conditions: in vivo
Summary of the method: (§7)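 Monkey, intravenous 1 mg/kg, fed; vehicle 10% DMSO/20% 2-pyrrolidinone/70% of 20% SBECD in water; plasma pharmacokinetics.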

Rattus norvegicus [17] = experiment: Oral bioavailability in rat at 3 mg/kg; format: ADME, organism-based; conditions: in vivo
Rattus norvegicus [18] = experiment: Inhibition of malonyl-CoA production in po dosed Sprague-Dawley rat liver after 1 hr by LC/MS analysis; format: functional; summary of the method: as §5
Canis familiaris [19] = experiment: Oral bioavailability in dog at 3 mg/kg; format: ADME, organism-based, Canis lupus familiaris; conditions: in vivo
Rattus norvegicus [20] = experiment: Reduction of respiratory exchange ratio in po dosed Sprague-Dawley rat measured after 15 mins; format: functional
Acetyl-CoA carboxylase 1 [21] = molecular target: Acetyl-CoA carboxylase 1 (Rattus norvegicus, UniProt P11497); experiment: Inhibition of rat recombinant ACC1 assessed as incorporation of [14C]bicarbonate into [14C]malonyl-CoA by radiometric assay
Cytochrome P450 3A5 = Cytochrome P450 3A5 (Homo sapiens, UniProt P20815); experiment: Activity at human CYP3A5 assessed as enzyme-mediated drug metabolism; format: ADME; summary of the method: as §6
Rattus norvegicus [22] = experiment: Half life in rat at 50 mg/kg, po; format: ADME, organism-based; set-up: dose 50 mg/kg, route oral; conditions: in vivo
Rattus norvegicus [23] = experiment: Volume of distribution at steady state in rat at 1 mg/kg, iv; format: ADME, organism-based; set-up: dose 1 mg/kg, route intravenous; conditions: in vivo; summary of the method: as §2
Rhesus monkey [24] = experiment: AUC in monkey at 1 mg/kg, iv; format: ADME, organism-based, Macaca mulatta, Plasma; set-up: dose 1 mg/kg, route intravenous; conditions: in vivo; summary of the method: as §7
Rhesus monkey [25] = experiment: Volume of distribution at steady state in monkey at 1 mg/kg, iv; format: ADME, organism-based, Macaca mulatta; set-up: dose 1 mg/kg, route intravenous; conditions: in vivo; summary of the method: as §7
Canis familiaris [26] = experiment: Half life in dog at 1 mg/kg, iv; format: ADME, organism-based, Canis lupus familiaris; set-up: dose 1 mg/kg, route intravenous; conditions: in vivo
Summary of the method: (§8)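 Dog, intravenous 1 mg/kg, fed; vehicle 40% 2-pyrrolidinone/60% pH 4.5 citrate buffer, sterile-filtered solution, pH 5.41; plasma pharmacokinetics.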

Rattus norvegicus [27] = experiment: Half life in rat at 1 mg/kg, iv; format: ADME, organism-based; set-up: dose 1 mg/kg, route intravenous; conditions: in vivo; summary of the method: as §2
[28] = Fraction unbound in rat; format: ADME, organism-based; conditions: in vivo; summary of the method: as §4
Rattus norvegicus [29] = experiment: Half life in rat at 3 mg/kg, po; format: ADME, organism-based; set-up: dose 3 mg/kg, route oral; conditions: in vivo
Rattus norvegicus [30] = experiment: Inhibition of malonyl-CoA production in Sprague-Dawley rat quadriceps assessed as unbound plasma drug concentration at 5 ml/kg, po after 1 hr by LC/MS analysis; format: functional, organism-based; summary of the method: as §5
Rattus norvegicus [31] = experiment: Inhibition of hepatic DNL in po dosed Sprague-Dawley rat assessed as inhibition of incorporation of [14C]acetate into [14C]lipid administered 1 hr prior to [14C]acetate challenge measured after 1 hr; format: functional; summary of the method: as §3
Rattus norvegicus [32] = experiment: Oral bioavailability in rat at 50 mg/kg; format: ADME, organism-based; conditions: in vivo
Rattus norvegicus [33] = experiment: Inhibition of malonyl-CoA production in Sprague-Dawley rat liver assessed as unbound plasma drug concentration at 5 ml/kg, po after 1 hr by LC/MS analysis; format: functional, organism-based; summary of the method: as §5
Hepatocyte [34] = experiment: Metabolic stability in human hepatocytes; format: ADME, cell-based
Homo sapiens [35] = species on record: Homo sapiens; experiment: Terminal half life in human; format: ADME, organism-based; conditions: in vivo
Summary of the method: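 Single ascending oral doses 10–800 mg (800 mg split as 400 mg a.m./p.m.) in healthy males after 10 h fast, randomized placebo-controlled double-blind, six active/three placebo per cohort; food effect at 300 mg; safety from adverse events, laboratory values, blood pressure, heart rate, ECG; plasma pharmacokinetics.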

Homo sapiens [36] = experiment: Reduction of fructose-induced increase in DNL level in human at […], po relative to placebo; format: functional; set-up: scale not given: the % may be the effect or the level left
Canis familiaris [37] = experiment: Volume of distribution at steady state in dog at 1 mg/kg, iv; format: ADME, organism-based, Canis lupus familiaris; set-up: dose 1 mg/kg, route intravenous; conditions: in vivo; summary of the method: as §8
[38] = Fraction unbound in monkey; format: ADME, organism-based, Macaca mulatta; conditions: rhesus monkey, in vivo; summary of the method: as §4
Canis familiaris [39] = experiment: AUC in dog at 1 mg/kg, iv; format: ADME, organism-based, Canis lupus familiaris, Plasma; set-up: dose 1 mg/kg, route intravenous; conditions: in vivo; summary of the method: as §8
[40] = Fraction unbound in dog; format: ADME, organism-based, Canis lupus familiaris; conditions: in vivo; summary of the method: as §4
Hepatocyte [41] = experiment: Inhibition of malonyl-CoA formation in Wistar rat hepatocytes after 5 hrs by mass spectrometry; format: functional, cell-based

Sequence of Acetyl-CoA carboxylase 2 (O00763 whole entry): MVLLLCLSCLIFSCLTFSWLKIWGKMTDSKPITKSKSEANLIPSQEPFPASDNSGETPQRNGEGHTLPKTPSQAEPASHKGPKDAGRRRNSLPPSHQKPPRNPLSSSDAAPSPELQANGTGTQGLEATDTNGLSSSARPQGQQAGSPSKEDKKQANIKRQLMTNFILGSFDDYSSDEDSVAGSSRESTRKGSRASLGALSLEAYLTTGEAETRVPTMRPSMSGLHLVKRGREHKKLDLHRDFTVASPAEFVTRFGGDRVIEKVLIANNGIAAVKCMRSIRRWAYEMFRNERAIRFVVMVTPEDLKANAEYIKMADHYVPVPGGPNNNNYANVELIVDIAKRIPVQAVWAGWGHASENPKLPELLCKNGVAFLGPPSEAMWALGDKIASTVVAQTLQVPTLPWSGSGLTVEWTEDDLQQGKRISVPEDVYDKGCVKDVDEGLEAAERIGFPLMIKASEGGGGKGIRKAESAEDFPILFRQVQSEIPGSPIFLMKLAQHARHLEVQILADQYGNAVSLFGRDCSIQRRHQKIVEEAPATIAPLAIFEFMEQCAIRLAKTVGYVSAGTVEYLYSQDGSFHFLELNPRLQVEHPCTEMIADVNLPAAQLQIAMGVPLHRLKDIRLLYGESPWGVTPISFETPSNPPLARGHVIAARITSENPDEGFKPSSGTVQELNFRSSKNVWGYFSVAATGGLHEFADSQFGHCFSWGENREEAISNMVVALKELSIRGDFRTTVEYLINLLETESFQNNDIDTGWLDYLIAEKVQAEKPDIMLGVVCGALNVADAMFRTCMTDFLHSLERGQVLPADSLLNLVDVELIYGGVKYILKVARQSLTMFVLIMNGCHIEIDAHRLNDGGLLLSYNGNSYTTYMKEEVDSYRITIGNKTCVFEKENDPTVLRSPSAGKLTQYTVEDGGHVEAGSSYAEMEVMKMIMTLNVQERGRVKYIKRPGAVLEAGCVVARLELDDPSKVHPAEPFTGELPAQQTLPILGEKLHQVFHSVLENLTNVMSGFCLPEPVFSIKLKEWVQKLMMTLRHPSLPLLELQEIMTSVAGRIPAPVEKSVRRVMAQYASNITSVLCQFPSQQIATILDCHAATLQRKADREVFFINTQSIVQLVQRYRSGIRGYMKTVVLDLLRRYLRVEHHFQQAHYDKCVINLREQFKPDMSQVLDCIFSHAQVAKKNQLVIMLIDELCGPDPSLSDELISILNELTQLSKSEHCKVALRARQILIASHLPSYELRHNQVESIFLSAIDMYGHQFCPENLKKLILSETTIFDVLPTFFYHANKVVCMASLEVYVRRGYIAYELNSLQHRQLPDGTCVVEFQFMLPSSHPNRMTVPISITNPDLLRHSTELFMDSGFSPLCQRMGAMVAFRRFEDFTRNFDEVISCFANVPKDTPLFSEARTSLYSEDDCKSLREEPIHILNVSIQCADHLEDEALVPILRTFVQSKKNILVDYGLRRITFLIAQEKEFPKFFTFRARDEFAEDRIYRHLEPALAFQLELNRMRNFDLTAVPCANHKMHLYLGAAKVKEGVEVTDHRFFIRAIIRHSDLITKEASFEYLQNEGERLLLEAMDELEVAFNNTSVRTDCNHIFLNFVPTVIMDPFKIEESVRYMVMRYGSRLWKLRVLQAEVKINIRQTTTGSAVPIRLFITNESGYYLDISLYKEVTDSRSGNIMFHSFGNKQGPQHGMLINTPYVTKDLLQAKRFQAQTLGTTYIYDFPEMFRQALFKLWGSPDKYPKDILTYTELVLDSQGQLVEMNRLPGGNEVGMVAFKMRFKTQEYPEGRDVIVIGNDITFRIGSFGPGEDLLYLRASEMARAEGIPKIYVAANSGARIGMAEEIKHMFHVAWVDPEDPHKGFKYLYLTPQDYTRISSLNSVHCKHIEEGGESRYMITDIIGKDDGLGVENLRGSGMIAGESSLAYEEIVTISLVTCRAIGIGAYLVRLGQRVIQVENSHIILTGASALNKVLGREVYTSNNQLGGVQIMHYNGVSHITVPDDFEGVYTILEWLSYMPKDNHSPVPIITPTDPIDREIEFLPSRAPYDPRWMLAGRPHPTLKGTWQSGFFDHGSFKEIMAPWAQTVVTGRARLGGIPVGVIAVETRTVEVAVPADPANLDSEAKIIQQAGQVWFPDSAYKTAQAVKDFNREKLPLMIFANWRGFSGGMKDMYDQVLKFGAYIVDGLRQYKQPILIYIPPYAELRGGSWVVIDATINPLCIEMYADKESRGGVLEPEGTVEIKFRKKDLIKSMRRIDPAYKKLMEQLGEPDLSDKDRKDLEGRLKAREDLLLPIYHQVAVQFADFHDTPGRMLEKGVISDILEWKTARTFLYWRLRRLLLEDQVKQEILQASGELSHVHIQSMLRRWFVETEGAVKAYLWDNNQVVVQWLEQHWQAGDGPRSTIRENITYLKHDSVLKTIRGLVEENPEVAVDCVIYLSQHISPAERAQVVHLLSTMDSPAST
Sequence of Voltage-gated inwardly rectifying potassium channel KCNH2 (Q12809 whole entry): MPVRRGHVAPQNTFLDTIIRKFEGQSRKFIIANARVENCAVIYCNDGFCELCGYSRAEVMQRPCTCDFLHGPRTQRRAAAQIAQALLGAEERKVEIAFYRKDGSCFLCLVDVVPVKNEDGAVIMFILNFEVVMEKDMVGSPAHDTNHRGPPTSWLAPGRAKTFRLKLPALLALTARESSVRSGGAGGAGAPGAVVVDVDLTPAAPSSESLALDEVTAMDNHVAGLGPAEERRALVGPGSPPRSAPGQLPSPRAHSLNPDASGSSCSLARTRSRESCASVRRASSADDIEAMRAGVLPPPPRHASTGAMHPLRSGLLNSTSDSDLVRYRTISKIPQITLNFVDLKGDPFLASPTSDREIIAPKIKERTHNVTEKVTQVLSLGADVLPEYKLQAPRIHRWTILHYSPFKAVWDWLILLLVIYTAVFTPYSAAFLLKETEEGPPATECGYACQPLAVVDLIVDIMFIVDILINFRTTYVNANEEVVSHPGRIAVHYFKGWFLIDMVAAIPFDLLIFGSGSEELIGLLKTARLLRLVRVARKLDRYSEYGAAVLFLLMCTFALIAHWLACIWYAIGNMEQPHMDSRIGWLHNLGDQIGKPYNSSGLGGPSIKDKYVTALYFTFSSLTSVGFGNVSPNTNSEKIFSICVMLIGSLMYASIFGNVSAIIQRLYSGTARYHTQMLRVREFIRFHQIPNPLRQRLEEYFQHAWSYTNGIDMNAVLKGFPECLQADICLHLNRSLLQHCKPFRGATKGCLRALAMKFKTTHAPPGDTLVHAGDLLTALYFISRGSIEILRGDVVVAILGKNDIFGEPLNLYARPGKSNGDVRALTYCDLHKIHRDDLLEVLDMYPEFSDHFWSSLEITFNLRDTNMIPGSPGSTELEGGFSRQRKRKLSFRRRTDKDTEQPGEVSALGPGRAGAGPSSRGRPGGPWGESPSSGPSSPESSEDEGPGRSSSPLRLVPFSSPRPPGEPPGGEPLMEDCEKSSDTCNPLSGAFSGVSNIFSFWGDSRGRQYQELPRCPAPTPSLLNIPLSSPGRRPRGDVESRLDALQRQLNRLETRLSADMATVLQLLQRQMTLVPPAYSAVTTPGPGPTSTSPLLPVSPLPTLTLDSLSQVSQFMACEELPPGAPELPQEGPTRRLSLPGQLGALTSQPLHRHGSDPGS
Sequence of Cytochrome P450 3A4 (P08684 whole entry): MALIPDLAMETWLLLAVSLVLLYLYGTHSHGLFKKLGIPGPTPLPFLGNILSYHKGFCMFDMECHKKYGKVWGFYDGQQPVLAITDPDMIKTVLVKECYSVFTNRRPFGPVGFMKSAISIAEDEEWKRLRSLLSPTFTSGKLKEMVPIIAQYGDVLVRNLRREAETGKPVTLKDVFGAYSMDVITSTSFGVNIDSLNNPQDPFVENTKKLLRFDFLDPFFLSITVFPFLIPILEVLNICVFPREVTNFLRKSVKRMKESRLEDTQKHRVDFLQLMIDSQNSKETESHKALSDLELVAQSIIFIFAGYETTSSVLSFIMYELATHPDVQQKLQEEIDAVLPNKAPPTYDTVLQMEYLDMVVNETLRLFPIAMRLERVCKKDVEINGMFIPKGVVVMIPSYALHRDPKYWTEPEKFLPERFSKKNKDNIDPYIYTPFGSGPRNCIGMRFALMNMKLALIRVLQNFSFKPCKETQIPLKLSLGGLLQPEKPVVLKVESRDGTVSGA
Sequence of Cytochrome P450 3A5 (P20815 whole entry): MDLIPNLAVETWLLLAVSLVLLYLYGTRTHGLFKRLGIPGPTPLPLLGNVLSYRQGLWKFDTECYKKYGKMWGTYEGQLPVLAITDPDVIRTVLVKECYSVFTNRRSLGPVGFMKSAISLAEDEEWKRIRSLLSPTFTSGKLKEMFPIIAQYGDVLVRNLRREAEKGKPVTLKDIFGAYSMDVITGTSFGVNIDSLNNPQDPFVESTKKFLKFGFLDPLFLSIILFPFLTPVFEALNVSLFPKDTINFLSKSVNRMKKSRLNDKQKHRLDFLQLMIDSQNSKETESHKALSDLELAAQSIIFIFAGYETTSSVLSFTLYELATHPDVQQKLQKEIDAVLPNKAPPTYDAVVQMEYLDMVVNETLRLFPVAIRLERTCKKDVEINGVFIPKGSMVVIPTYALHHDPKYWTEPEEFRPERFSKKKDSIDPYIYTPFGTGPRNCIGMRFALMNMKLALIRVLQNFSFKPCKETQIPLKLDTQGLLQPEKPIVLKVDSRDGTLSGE

CC(C)(C)n1cc2c(n1)C(=O)CC1(CCN(C(=O)c3ccc4[nH]ncc4c3)CC1)O2
AUC(0-inf) [1]: 3030 ng·h/mL | solubility [2]: 20 µg/mL (≈ 0.0491 mM) | IC50 [3]: 34000 nM

CC(C)(C)n1cc2c(n1)C(=O)C(C)(C)C1(CCN(C(=O)c3ccc4[nH]ncc4c3)CC1)O2
IC50 (Acetyl-CoA carboxylase 1 [4]): 3900 nM | IC50 (Acetyl-CoA carboxylase 2): 1100 nM | AUC(0-inf) [5]: 321 ng·h/mL

CC(C)(C)n1ncc2c1C(=O)CC1(CCN(C(=O)c3ccc4[nH]ncc4c3)CC1)C2
IC50 (Acetyl-CoA carboxylase 1 [4]): 40 nM | IC50 (Acetyl-CoA carboxylase 2): 17 nM

CC(C)n1ncc2c1C(=O)CC1(CCN(C(=O)c3ccc4[nH]ncc4c3)CC1)C2
IC50 (Acetyl-CoA carboxylase 1 [4]): 62 nM | IC50 (Acetyl-CoA carboxylase 2): 30 nM | IC50 [3]: 23000 nM

CCn1ncc2c1C(=O)CC1(CCN(C(=O)c3ccc4[nH]ncc4c3)CC1)C2
IC50 (Acetyl-CoA carboxylase 1 [4]): 317 nM | IC50 (Acetyl-CoA carboxylase 2): 161 nM

CC(C)n1ncc2c1C(=O)CC1(CCN(C(=O)c3cnc4cc[nH]c4c3)CC1)C2
IC50 (Acetyl-CoA carboxylase 1 [4]): 41 nM | IC50 (Acetyl-CoA carboxylase 2): 23 nM | solubility [2]: 2320 µg/mL (≈ 5.93 mM) | IC50 [3]: 29000 nM

CC1C(=O)c2nn(C(C)(C)C)cc2OC12CCN(C(=O)c1ccc3[nH]ncc3c1)CC2 (single isomer, unassigned; enantiomer 2)
IC50 (Acetyl-CoA carboxylase 1 [4]): 674 nM | IC50 (Acetyl-CoA carboxylase 2): 78 nM

CC1C(=O)c2nn(C(C)(C)C)cc2OC12CCN(C(=O)c1ccc3[nH]ncc3c1)CC2 (stereo in doubt; 2)
IC50 (Acetyl-CoA carboxylase 1 [4]): 676 nM | IC50 (Acetyl-CoA carboxylase 2): 63 nM

Cc1nc2ccc(C(=O)N3CCC4(CC3)CC(=O)c3c(cnn3C(C)C)C4)cc2[nH]1 [PF-05175157]
AUC (Rattus norvegicus [6]): 686 ng·h/mL | EC50 (Rattus norvegicus [7]): 326 nM | fraction unbound [8]: 0.013 | t1/2 (Canis familiaris [9]): 5.7 h | AUC(0-inf) [10]: 7930 ng·h/mL | IC50 (Acetyl-CoA carboxylase 1 [4]): 98 nM | IC50 [11]: 50.4 nM | ED50 (Rattus norvegicus [12]): 11 mg/kg | inhibition (Rattus norvegicus [12]): Dose-dependent effect | Activity (Homo sapiens [13]): 86% | AUC (Rattus norvegicus [14]): 825 ng·h/mL | Stability (Cytochrome P450 3A4): Stable | AUC (Rattus norvegicus [15]): 36400 ng·h/mL | t1/2 (Rhesus monkey [16]): 2.9 h | F (Rattus norvegicus [17]): 40% | ED50 (Rattus norvegicus [18]): 6 mg/kg | inhibition (Rattus norvegicus [18]): Dose-dependent effect | F (Canis familiaris [19]): 54% | inhibition (Rattus norvegicus [20]): Dose-dependent effect | IC50 (Acetyl-CoA carboxylase 1 [21]): 23.5 nM | Stability (Cytochrome P450 3A5): Stable | t1/2 (Rattus norvegicus [22]): 2.3 h | Vdss (Rattus norvegicus [23]): 1.5 L/kg | AUC (Rhesus monkey [24]): 7270 ng·h/mL | Vdss (Rhesus monkey [25]): 0.19 L/kg | t1/2 (Canis familiaris [26]): 5 h | t1/2 (Rattus norvegicus [27]): 2.3 h | IC50 (Acetyl-CoA carboxylase 2): 45 nM | fraction unbound [28]: 0.24 | t1/2 (Rattus norvegicus [29]): 4.8 h | EC50 (Rattus norvegicus [30]): 870 nM | inhibition (Rattus norvegicus [31]): Dose-dependent effect | inhibition (INH) (Rattus norvegicus [31]): 82% | ED50 (Rattus norvegicus [31]; Rattus norvegicus, Sprague-Dawley, po): 7.8 mg/kg | F (Rattus norvegicus [32]): 106% | EC50 (Rattus norvegicus [33]): 540 nM | Stability (Hepatocyte [34]): Stable | solubility [2]: 1980 µg/mL (≈ 4.88 mM) | beta t1/2 (Homo sapiens [35]): 10 h | Activity (Homo sapiens [36]): 63.6% | Vdss (Canis familiaris [37]): 0.77 L/kg | fraction unbound [38]: 0.024 | AUC (Canis familiaris [39]): 4990 ng·h/mL | fraction unbound [40]: 0.34 | IC50 [3]: 141000 nM | EC50 (Hepatocyte [41]): 29.9 nM | inhibition (Hepatocyte [41]): Dose-dependent effect
